Measurements collected from several papers.
Target: Calcium/calmodulin-dependent protein kinase kinase 2 (CAMKK2, Homo sapiens, UniProt Q96RR4)

CCc1ccccc1C(=O)Nc1n[nH]c2c(C)c(F)c(C3C(C#N)=C(C)N(C)C(C)=C3C#N)cc12
remaining binding (cell-free assay, competition with immobilised ligand; 1 µM): 95%

CS(=O)(=O)CCNCc1ccc(-c2ccc3ncnc(Nc4ccc(OCc5cccc(F)c5)c(Cl)c4)c3c2)o1
remaining signal (cell-free assay; 0.5 µM): 101%

C[C@H](c1ccnc(Nc2nc3ccc(-c4cc(N(C)C)ncn4)cc3[nH]2)c1)N1CCN(C(=O)CC(F)(F)F)CC1
remaining binding (cell-free assay, competition with immobilised ligand; 0.1 µM): 77%

COc1cc(Nc2cnc(C#N)c(O[C@H](C)CN(C)C)n2)ncc1-c1cnn(C)c1
remaining activity (enzyme activity, inhibitor, radiometric; 1 µM): 103%

Cc1noc([C@H]2C[C@@H](c3ccc(C(F)(F)F)cc3)CN(C(=O)N3CCS(=O)(=O)C3)C2)n1
remaining binding (cell-free assay, competition with immobilised ligand; 1 µM): 100%

N#CCCc1ccc2c(c1)-c1[nH]c3ccc([N+](=O)[O-])cc3c1CC(=O)N2
remaining signal (cell-free assay; 0.5 µM): 86.8%

Cn1c2c(Cl)c(Cl)ccc2c2cn[nH]c(=O)c21
ΔTm (thermal stability, DSF; 10 µM): 0.4 °C

CC(C)(C)c1nc(-c2cccc(NS(=O)(=O)c3c(F)cccc3F)c2F)c(-c2ccnc(N)n2)s1
remaining activity (enzyme activity, inhibitor, radiometric; 1 µM): 113%

CN1CC(Oc2cnc(C#N)cc2-c2ccn3nc(NC(=O)C4CC4)cc3c2)C1
inhibition (enzyme activity, inhibitor; 1 µM): 5%

CN1CCC2(CC1)NC(=O)c1c(c3ccc(Cl)c(Cl)c3n1C)C2C#N (racemic)
ΔTm (thermal stability, DSF; 10 µM): 1 °C

O=C(CSc1nc2nccnc2c(=O)n1CCc1ccccc1)Nc1nccs1
inhibition (enzyme activity, inhibitor; 10 µM): 5%

COc1cc(-c2cn(C3CCc4ccccc4N(CC(F)(F)F)C3=O)nn2)ccc1-n1ccc(C)n1 (centres unmarked)
remaining binding (cell-free assay, competition with immobilised ligand; 1 µM): 100%

Nc1nc(NC2CCCCC2)sc1C(=O)c1ccccc1
remaining activity (enzyme activity, inhibitor; 10 µM): 63%

CNC(=O)c1cc(Oc2ccc(NC(=O)Nc3ccc(Cl)c(C(F)(F)F)c3)cc2)ccn1
remaining signal (cell-free assay; 0.5 µM): 103%

CCC1(CC)NC(=O)c2c(c3ccc(Cl)c(Cl)c3n2C)C1C#N (centres unmarked)
ΔTm (thermal stability, DSF; 10 µM): 0.3 °C

CCCCNc1ncc2c(-c3ccc(F)cc3)nn(C[C@H]3CC[C@H](N)CC3)c2n1
inhibition (target engagement in cells, inhibitor, chemoproteomics; 20 mM): 33.4%

Cc1ccc(C(=O)Nc2ccc(CN3CCN(C)CC3)c(C(F)(F)F)c2)cc1C#Cc1cnc2cccnn12
remaining activity (enzyme activity, inhibitor; 23.5 nM): 83%

COc1cc2nccc(Oc3ccc(NC(=O)Nc4ccc(F)cc4F)c(F)c3)c2cc1OC
ΔTm (thermal stability, DSF; 10 µM): 5 to 10 °C

O=C(O)c1cc(-c2ccc(C3CCNCC3)cc2)c2ccc(-c3ccc(C(F)(F)F)cc3)cc2c1
remaining binding (cell-free assay, competition with immobilised ligand; 1 µM): 100%

CC(C)(O)[C@H]1CC[C@H](Nc2ccc3ncc(-c4cccc(C(F)(F)F)c4)n3n2)CC1
remaining activity (enzyme activity, inhibitor; 1 µM): 96.9%

CCCOc1ccc([C@H]2[C@H](C(=O)O)[C@@H](c3ccc4c(c3)OCO4)CN2CC(=O)Nc2c(CC)cccc2CC)cc1
remaining binding (cell-free assay, competition with immobilised ligand; 1 µM): 93%

Cc1ccc(NC(=O)c2ccc(C)c(C(F)(F)F)c2)cc1C#Cc1nn(C2CCC(O)CC2)c2ncnc(N)c12 (centres unmarked)
remaining signal (cell-free assay; 10 µM): 55%

COc1cc(/C=C/C(=O)CC(=O)/C=C/c2ccc(O)c(OC)c2)ccc1O
activity vs control (enzyme activity, inhibitor; 1 µM): 44%

COc1ccc2c(c1)O[C@H](c1ccc(OC)c(OC)c1)C[C@@H]2NC(=O)C1(c2ccc3c(c2)OC(F)(F)O3)CC1
remaining binding (cell-free assay, competition with immobilised ligand; 1 µM): 100%

O=C(Nc1cnn(-c2csc(C(=O)NC3COC3)c2)c1)Nc1c(F)cccc1Cl
remaining activity (enzyme activity, inhibitor; 5 µM): 81%

Oc1cccc(-c2nc(N3CCOCC3)c3oc4ncccc4c3n2)c1
remaining activity (enzyme activity, inhibitor; 10 µM): 114%

Cc1cnc(NC2CCOCC2)nc1-n1cnc(C(=O)NC(CN)c2cc(F)cc(Cl)c2)c1 (centres unmarked)
remaining activity (enzyme activity, inhibitor, radiometric; 1 µM): 81%

CN1CCN(c2cnc3c(C4CCN(C(=O)c5ccc(OC(F)(F)F)cc5N)CC4)ncnc3c2)CC1
remaining binding (cell-free assay, competition with immobilised ligand; 1 µM): 100%

FC(F)(F)Oc1cccc(-c2cnc3ccc(-c4ccncc4)nn23)c1
activity vs control (enzyme activity, inhibitor, radiometric; 5 µM): 60%
